Measurements published in ChEMBL document CHEMBL1147809, “Tumor-cell-targeted methionine-enkephalin analogues containing unnatural amino acids: design, synthesis, and in vitro antitumor activity” (2006).
*1 amine or outer side, *2 acyl side, *3 side chain or, on linkers, in order; H or OH if unused. Where a SMILES comes first, the peptide text is derived from it. [ ]: non-standard residue; d: D form. X1 = O=C(C(N[*:1])C1C2CC3CC(C2)CC1C3)[*:2]; X2 = O=C(C1(N[*:1])C2CC3CC(C2)CC1C3)[*:2]

What was measured:
Assay type in all cases: functional
HeLa [1] = assay: Antiproliferative activity against human HeLa cell line at 1 uM relative to control
Outline: (§1)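 Cells from ATCC grown as monolayers in DMEM with 10% FBS, 2 mM glutamine, penicillin/streptomycin, 37 °C, 5% CO2. Seeded at 2 × 10^4 cells/mL, and after 24 h the medium was replaced with fresh medium containing compound (water/10% DMSO stock, PBS working dilutions 10^-3 to 10^-6 M). Exposure was 72 h, then MTT read-out. Growth % = (A_peptide − A_blank)/(A_control − A_blank) × 100, with inhibition taken relative to untreated cells. Values are means of three experiments run in triplicate.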

HBL [2] = assay: Antiproliferative activity against human HBL cell line at 10 uM relative to control; outline: as §1
MCF7 [3] = assay: Antiproliferative activity against human MCF7 cell line at 1000 uM relative to control; outline: as §1
HEp-2 [4] = assay: Antiproliferative activity against human HEp2 cell line at 1 uM relative to control; outline: as §1
HT-29 [5] = assay: Antiproliferative activity against human HT29 cell line at 1000 uM relative to control; outline: as §1
HEp-2 [6] = assay: Antiproliferative activity against human HEp2 cell line at 1000 uM relative to control; outline: as §1
HT-29 [7] = assay: Antiproliferative activity against human HT29 cell line at 100 uM relative to control; outline: as §1
HT-29 [8] = assay: Antiproliferative activity against human HT29 cell line at 10 uM relative to control; outline: as §1
HEp-2 [9] = assay: Antiproliferative activity against human HEp2 cell line at 10 uM relative to control; outline: as §1
HeLa [10] = assay: Antiproliferative activity against human HeLa cell line at 1000 uM relative to control; outline: as §1
MCF7 [11] = assay: Antiproliferative activity against human MCF7 cell line at 100 uM relative to control; outline: as §1
HT-29 [12] = assay: Antiproliferative activity against human HT29 cell line at 1 uM relative to control; outline: as §1
MCF7 [13] = assay: Antiproliferative activity against human MCF7 cell line at 1 uM relative to control; outline: as §1
HeLa [14] = assay: Antiproliferative activity against human HeLa cell line at 10 uM relative to control; outline: as §1
SW-620 [15] = assay: Antiproliferative activity against human SW620 cell line at 10 uM relative to control; outline: as §1
Caco-2 [16] = assay: Antiproliferative activity against human Caco-2 cell line at 100 uM relative to control; outline: as §1
SW-620 [17] = assay: Antiproliferative activity against human SW620 cell line at 1000 uM relative to control; outline: as §1
Caco-2 [18] = assay: Antiproliferative activity against human Caco-2 cell line at 10 uM relative to control; outline: as §1
Caco-2 [19] = assay: Antiproliferative activity against human Caco-2 cell line at 1000 uM relative to control; outline: as §1
HBL [20] = assay: Antiproliferative activity against human HBL cell line at 1000 uM relative to control; outline: as §1
Caco-2 [21] = assay: Antiproliferative activity against human Caco-2 cell line at 1 uM relative to control; outline: as §1
SW-620 [22] = assay: Antiproliferative activity against human SW620 cell line at 1 uM relative to control; outline: as §1
HeLa [23] = assay: Antiproliferative activity against human HeLa cell line at 100 uM relative to control; outline: as §1
HBL [24] = assay: Antiproliferative activity against human HBL cell line at 100 uM relative to control; outline: as §1
HBL [25] = assay: Antiproliferative activity against human HBL cell line at 1 uM relative to control; outline: as §1
HEp-2 [26] = assay: Antiproliferative activity against human HEp2 cell line at 100 uM relative to control; outline: as §1
SW-620 [27] = assay: Antiproliferative activity against human SW620 cell line at 100 uM relative to control; outline: as §1
MCF7 [28] = assay: Antiproliferative activity against human MCF7 cell line at 10 uM relative to control
Outline: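 MTT assay on monolayer cells grown in DMEM with 10% FBS, 2 mM glutamine, penicillin and streptomycin, at 37 °C in 5% CO2. Cells were plated at 2 × 10^4 cells/mL on day 0. After 24 h the medium was replaced with fresh medium containing compound (working dilutions in PBS from 10% DMSO/water stock), then incubated 72 h. Percent growth inhibition was calculated against untreated cells after blank subtraction. Values are means of three experiments run in triplicate.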

| SMILES | inhibition at 10 µM (HBL [2]) [%] | inhibition at 1000 µM (MCF7 [3]) [%] | inhibition at 1 µM (HEp-2 [4]) [%] | inhibition at 1000 µM (HT-29 [5]) [%] | inhibition at 1000 µM (HEp-2 [6]) [%] | inhibition at 100 µM (HT-29 [7]) [%] | inhibition at 10 µM (HT-29 [8]) [%] | inhibition at 10 µM (HEp-2 [9]) [%] | inhibition at 1000 µM (HeLa [10]) [%] | inhibition at 1 µM (HT-29 [12]) [%] | inhibition at 10 µM (HeLa [14]) [%] | inhibition at 10 µM (SW-620 [15]) [%] | inhibition at 100 µM (Caco-2 [16]) [%] | inhibition at 1000 µM (SW-620 [17]) [%] | inhibition at 10 µM (Caco-2 [18]) [%] | inhibition at 1000 µM (Caco-2 [19]) [%] | inhibition at 1000 µM (HBL [20]) [%] | inhibition at 1 µM (Caco-2 [21]) [%] | inhibition at 1 µM (SW-620 [22]) [%] | inhibition at 100 µM (HeLa [23]) [%] | also measured |
| --- | --- | --- | --- | --- | --- | --- | --- | --- | --- | --- | --- | --- | --- | --- | --- | --- | --- | --- | --- | --- | --- |
| CSCC[C@H](NC(=O)[C@H](Cc1ccccc1)NC(=O)CNC(=O)CNC(=O)[C@@H](N)Cc1ccc(O)cc1)C(=O)O | 1 | 15.4 | 5.2 | 19.3 | 3.3 | 16.1 | 15.9 | 4.5 | 22.3 | 14 | 11.4 | 12.7 | 8.4 | 19.1 | 6.4 | 3.2 | 10.8 | 4.2 | 18.9 | 12 | inhibition at 1 µM (HeLa [1]): 2.3%; inhibition at 100 µM (MCF7 [11]): 7.6%; inhibition at 1 µM (MCF7 [13]): 3.6%; inhibition at 100 µM (HBL [24]): 4.5%; inhibition at 1 µM (HBL [25]): 0.4%; inhibition at 100 µM (HEp-2 [26]): 2.4%; inhibition at 100 µM (SW-620 [27]): 15.3%; inhibition at 10 µM (MCF7 [28]): 4.1% |
| N[C@@H](Cc1ccc(O)cc1)C(=O)N[C@@H](C(=O)O)C1C2CC3CC(C2)CC1C3 (some centres undefined) | 4.7 | 18.7 | 8.5 | 21.8 | 16.2 | 10.5 | 8.3 | 4.9 | 20.5 | 0.7 | 17.1 | 10 | 17.5 | 18.7 | 21.4 | 16 | 7.3 | 22.2 | 10.7 | 11 | inhibition at 1 µM (HeLa [1]): 7.2%; inhibition at 100 µM (MCF7 [11]): 7.7%; inhibition at 1 µM (MCF7 [13]): 1.6%; inhibition at 100 µM (HBL [24]): 2.7%; inhibition at 1 µM (HBL [25]): 3%; inhibition at 100 µM (HEp-2 [26]): 1.9%; inhibition at 100 µM (SW-620 [27]): 9.4%; inhibition at 10 µM (MCF7 [28]): 2.6% |
| N[C@@H](Cc1ccc(O)cc1)C(=O)NC1(C(=O)O)C2CC3CC(C2)CC1C3 (some centres undefined) | 14 | 7.5 | 14.2 | 26.5 | 30.4 | 5.4 | 1.6 | 19.7 | 36.1 | 9.8 | 10 | 16.5 | 18.9 | 58.2 | 22.7 | 26.4 | 14 | 3.5 | 12.9 | 8.2 | inhibition at 100 µM (HBL [24]): 7.5%; inhibition at 1 µM (HBL [25]): 6.5%; inhibition at 100 µM (HEp-2 [26]): 24.9%; inhibition at 100 µM (SW-620 [27]): 28.1%; inhibition at 10 µM (MCF7 [28]): 2.4% |
| N[C@@H](Cc1ccc(O)cc1)C(=O)N[C@@H](C(=O)NCC(=O)O)C1C2CC3CC(C2)CC1C3 (some centres undefined) | 1.2 | 15.6 | 4.6 | 22.4 | 26.4 | 12.4 | 3.8 | 4.9 | 28.2 | 7.6 | 11.7 | 13.5 | 8.1 | 25.3 | 6.9 | 8.6 | 19.4 | 8.1 | 17 | 11.6 | inhibition at 1 µM (HeLa [1]): 11%; inhibition at 100 µM (HBL [24]): 3.3%; inhibition at 100 µM (HEp-2 [26]): 12.6%; inhibition at 100 µM (SW-620 [27]): 13.5% |
| N[C@@H](Cc1ccc(O)cc1)C(=O)N[C@H](C(=O)O)C1C2CC3CC(C2)CC1C3 (some centres undefined) | 3.9 | 17.8 | 6.2 | 20.8 | 21.2 | 3.4 | 8.9 | 6.4 | 14.8 | 4.9 | 6.1 | 21.9 | 8.4 | 17.9 | 16.5 | 14.5 | 7.3 | 3.7 | 10.5 | 3.1 | inhibition at 1 µM (HeLa [1]): 7.5%; inhibition at 100 µM (MCF7 [11]): 1.2%; inhibition at 100 µM (HEp-2 [26]): 8.2%; inhibition at 100 µM (SW-620 [27]): 11.8%; inhibition at 10 µM (MCF7 [28]): 1.1% |
| N[C@@H](Cc1ccc(O)cc1)C(=O)N[C@H](C(=O)NCC(=O)O)C1C2CC3CC(C2)CC1C3 (some centres undefined) | 2.9 | 21.2 | 2.7 | 15.7 | 26.7 | 9.5 | 7.4 | 2 | 28.2 | 5.4 | 7.3 | 20.4 | 6.4 | 23.4 | 4.2 | 6.2 | 17.9 | 2.2 | 13.6 | 9.9 | inhibition at 1 µM (HeLa [1]): 9.8%; inhibition at 100 µM (HBL [24]): 5.9%; inhibition at 1 µM (HBL [25]): 1.6%; inhibition at 100 µM (HEp-2 [26]): 18.8%; inhibition at 100 µM (SW-620 [27]): 14.4% |
| CSCC[C@H](NC(=O)[C@H](Cc1ccccc1)NC(=O)CNC(=O)CNC(=O)[C@@H](N)Cc1ccc(O)cc1)C(=O)NC1(C(=O)O)C2CC3CC(C2)CC1C3 (some centres undefined) (H-YGGFM[X2]-OH) | 70.7 | 25.9 | – | 9.2 | 45 | – | – | 3.9 | 9.3 | – | – | – | – | – | 11.1 | 47 | 34.4 | – | – | – | inhibition at 100 µM (MCF7 [11]): 6.9%; inhibition at 1 µM (MCF7 [13]): 2.2%; inhibition at 1 µM (HBL [25]): 4.1%; inhibition at 10 µM (MCF7 [28]): 7.1% |
| CSCC[C@H](NC(=O)[C@H](Cc1ccccc1)NC(=O)CNC(=O)C(NC(=O)[C@@H](N)Cc1ccc(O)cc1)C1C2CC3CC(C2)CC1C3)C(=O)O (some centres undefined) (H-Y[X1]GFM-OH) | 4.5 | 29.9 | 13.7 | 14.5 | 44.5 | 5.1 | 6.6 | 25.8 | 24.1 | 16.2 | 9.5 | 13.1 | 12.1 | 38.4 | 10.9 | 8.1 | 23.2 | 17.7 | 26.4 | 15.4 | inhibition at 1 µM (HeLa [1]): 8.5%; inhibition at 100 µM (MCF7 [11]): 9.6%; inhibition at 100 µM (HBL [24]): 11.4%; inhibition at 1 µM (HBL [25]): 2.4%; inhibition at 100 µM (HEp-2 [26]): 34.7%; inhibition at 100 µM (SW-620 [27]): 14.6% |
| CSCC[C@H](NC(=O)[C@H](Cc1ccccc1)NC(=O)CNC(=O)C1(NC(=O)[C@@H](N)Cc2ccc(O)cc2)C2CC3CC(C2)CC1C3)C(=O)O (some centres undefined) (H-Y[X2]GFM-OH) | 1.4 | 22.8 | 1 | 23.7 | 36.1 | 7.9 | 11 | 10.1 | 28 | 3.3 | 10.2 | 15.5 | 18.5 | 29 | 8.4 | 10.6 | 18.3 | 3 | 12.2 | 13.3 | inhibition at 1 µM (HeLa [1]): 4.9%; inhibition at 100 µM (HBL [24]): 2.4%; inhibition at 1 µM (HBL [25]): 0.8%; inhibition at 100 µM (HEp-2 [26]): 16.8%; inhibition at 100 µM (SW-620 [27]): 24.7% |
